Measured values from ChEMBL document CHEMBL4406857, “Discovery of new small molecule inhibitors targeting isocitrate dehydrogenase 1 (IDH1) with blood-brain barrier penetration” (Eur J Med Chem, 2019).
Active and inactive are the calls of the source. The calls are words filed in the database; no cut-off is given here.

Tests used:
[1] = Clearance in ICR mouse at 1 mg/kg, iv measured upto 24 hrs by LCMS analysis; assay type: ADME, organism-based; conditions: in vivo
In short: (§1)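 Male ICR mice (6-8 weeks, 20-25 g), nine animals, dosed 1 mg/kg by slow intravenous injection or 5 mg/kg orally. Blood sampled into EDTA at 5 min (iv only), 15 min, 30 min, 1, 2, 4, 8 and 24 h. Plasma stored at -20 °C, prepared by acetonitrile protein precipitation with dexamethasone internal standard, and analysed for parent compound. Values are means of three replicates.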

[2] = Volume of distribution at steady state in ICR mouse at 1 mg/kg, iv measured upto 24 hrs by LCMS analysis; assay type: ADME, organism-based; conditions: in vivo, read-out: Vdss; in short: as §1
[3] = test system: Isocitrate dehydrogenase [NADP] cytoplasmic (Homo sapiens), O75874 [R132H]; test: Inhibition of human IDH1 R132H mutant transfected in GL261 cells assessed as reduction in 2-HG production at 100 nM incubated with compound for 48 hrs by D2HG assay kit based fluorescence assay; assay type: cell-based
[4] = Oral bioavailability in ICR mouse at 5 mg/kg measured upto 24 hrs by LCMS analysis; assay type: ADME, organism-based; conditions: in vivo; for bioavailability: ICR; in short: as §1
[5] = target: T1, Isocitrate dehydrogenase [NADP] cytoplasmic (Homo sapiens, UniProt O75874, R132C); test: Inhibition of IDH1 R132C mutant in human HT1080 cells assessed as reduction in 2-HG production incubated with compound for 48 hrs by D2HG assay kit based fluorescence assay; assay type: cell-based
[6] = Half life in ICR mouse at 5 mg/kg, po measured upto 24 hrs by LCMS analysis; assay type: ADME, organism-based; conditions: in vivo; in short: as §1
[7] = target: Isocitrate dehydrogenase [NADP] cytoplasmic (Homo sapiens, UniProt O75874, R132H); test: (§2) Inhibition of recombinant human C-terminal His8-tagged IDH1 R132H mutant expressed in Escherichia coli BL21 assessed as reduction in NADPH consumption using alpha-ketoglutarate as substrate preincubated for 60 mins followed by substrate addition measured for 60 mins in presence of NADPH by diaphorase/resazurin-based assay
[8] = Drug uptake in brain of athymic BALB/c nude mouse xenografted with human HT1080 cells at 50 to 150 mg/kg, po administered as a single dose via gavage measured upto 24 hrs post dosing by LC-MS/MS analysis; assay type: ADME, organism-based; conditions: in vivo
In short: (§3)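 Female athymic nude mice carrying subcutaneous right-flank HT1080 xenografts (5 × 10^6 cells in PBS/Matrigel 1:1). Compound given by oral gavage as a suspension in 0.5% MC + 0.5% Tween 80 in water, 10 ml/kg. Blood taken by orbital sinus bleed; brain and tumour collected at 2, 6, 12 and 24 h, homogenized in PBS. Samples acetonitrile-precipitated with dexamethasone internal standard and measured by LC/MS/MS.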

[9] = Drug uptake in plasma of athymic BALB/c nude mouse xenografted with human HT1080 cells at 50 to 150 mg/kg, po administered as a single dose via gavage measured upto 24 hrs post dosing by LC-MS/MS analysis; assay type: ADME, organism-based; conditions: in vivo; in short: as §3
[10] = target: Isocitrate dehydrogenase [NADP] cytoplasmic (Homo sapiens, UniProt O75874); test: Inhibition of wild type recombinant human C-terminal His8-tagged IDH1 expressed in Escherichia coli BL21 assessed as reduction in NADP consumption using DL-isocitrate as substrate preincubated for 60 mins followed by substrate addition and measured for 60 mins in presence of NADP by diaphorase/resazurin-based fluorescence assay
[11] = AUC in ICR mouse at 1 mg/kg, iv measured upto 24 hrs by LCMS analysis; assay type: ADME, organism-based; parameters: time < 24 hr, dose 1 mg/kg, route intravenous; conditions: in vivo; in short: as §1
[12] = target: T1, Isocitrate dehydrogenase [NADP] cytoplasmic; test: as §2, with “R132C” for “R132H”, “addition and” for “addition”, “diaphorase/resazurin-based fluorescence” for “diaphorase/resazurin-based”
[13] = Drug uptake in tumor of athymic BALB/c nude mouse xenografted with human HT1080 cells at 50 to 150 mg/kg, po administered as a single dose via gavage measured upto 24 hrs post dosing by LC-MS/MS analysis; assay type: ADME, organism-based, Neoplasm; conditions: in vivo; in short: as §3
[14] = Half life in ICR mouse at 1 mg/kg, iv measured upto 24 hrs by LCMS analysis; assay type: ADME, organism-based; conditions: in vivo; in short: as §1
[15] = Cmax in ICR mouse at 5 mg/kg, po measured upto 24 hrs by LCMS analysis; assay type: ADME, organism-based; parameters: dose 5 mg/kg, route oral; conditions: in vivo; in short: as §1
HT-1080 = test: In vivo inhibition of IDH1 R132C mutant in human HT1080 cells xenografted in athymic BALB/c nude mouse assessed as reduction in 2-HG level in tumor tissue at 50 mg/kg, po administered as a single dose via gavage measured upto 24 hrs post dosing by LC-MS/MS analysis; assay type: functional, organism-based
In short: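 HT1080 subcutaneous xenografts in female athymic nude mice, randomized block design, 12 mice per group. Oral gavage of suspension (0.5% MC + 0.5% Tween 80 in water, 10 ml/kg). Tumours collected at 2, 6, 12 and 24 h and frozen in liquid nitrogen. 2-HG measured by LC/MS/MS; percent inhibition taken relative to vehicle-treated mice, reported as mean ± SEM.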

[16] = AUC in ICR mouse at 5 mg/kg, po measured upto 24 hrs by LCMS analysis; assay type: ADME, organism-based; parameters: dose 5 mg/kg, time < 24 hr, route oral; conditions: in vivo; in short: as §1

Isocitrate dehydrogenase [NADP] cytoplasmic (Homo sapiens, UniProt O75874, R132H), sequence (O75874 2-414 R132H limits assumed): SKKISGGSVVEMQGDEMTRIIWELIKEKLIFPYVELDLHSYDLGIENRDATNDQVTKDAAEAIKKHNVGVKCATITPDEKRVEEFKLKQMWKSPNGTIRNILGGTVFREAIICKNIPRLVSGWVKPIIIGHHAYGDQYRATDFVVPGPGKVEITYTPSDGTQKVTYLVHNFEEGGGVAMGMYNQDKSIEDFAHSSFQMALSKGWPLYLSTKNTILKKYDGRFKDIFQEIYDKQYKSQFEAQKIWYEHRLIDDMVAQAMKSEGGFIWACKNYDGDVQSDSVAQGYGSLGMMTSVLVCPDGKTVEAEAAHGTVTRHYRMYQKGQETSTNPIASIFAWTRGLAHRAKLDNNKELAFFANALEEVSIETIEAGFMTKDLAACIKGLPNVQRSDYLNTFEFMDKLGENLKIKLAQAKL
T1 sequence (O75874 2-414 R132C limits assumed): as the sequence (O75874 2-414 R132H limits assumed) above, with H131C counted along it
Isocitrate dehydrogenase [NADP] cytoplasmic (Homo sapiens, UniProt O75874), sequence (O75874 whole entry): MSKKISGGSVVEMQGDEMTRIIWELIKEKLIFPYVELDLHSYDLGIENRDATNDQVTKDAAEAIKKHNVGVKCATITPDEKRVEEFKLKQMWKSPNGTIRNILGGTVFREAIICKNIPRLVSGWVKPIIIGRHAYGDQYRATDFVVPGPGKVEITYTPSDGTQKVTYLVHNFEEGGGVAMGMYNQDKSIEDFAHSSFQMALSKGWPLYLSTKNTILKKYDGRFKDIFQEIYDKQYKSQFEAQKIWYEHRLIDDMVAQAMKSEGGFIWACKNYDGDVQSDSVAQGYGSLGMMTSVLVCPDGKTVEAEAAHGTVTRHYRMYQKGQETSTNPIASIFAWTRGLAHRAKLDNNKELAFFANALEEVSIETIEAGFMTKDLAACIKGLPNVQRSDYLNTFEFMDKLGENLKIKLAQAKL
Isocitrate dehydrogenase [NADP] cytoplasmic (Homo sapiens), O75874 [R132H], sequence (O75874 whole entry R132H): as the sequence (O75874 whole entry) above, with R132H counted along it

| Structure (SMILES) | clearance [1] [mL/min/kg] | Vd [2] [L/kg] | bioavailability [4] [%] | IC50 [5] [nM] | half-life [6] [h] | IC50 [7] [nM] | AUC at 24 h [11] [µM·h] | IC50 [12] [nM] | half-life [14] [h] | Cmax [15] [nM] | AUC at 24 h [16] [µM·h] | further results |
| --- | --- | --- | --- | --- | --- | --- | --- | --- | --- | --- | --- | --- |
| C[C@H](Nc1nccc(N2C(=O)OC[C@@H]2[C@H](C)F)n1)c1ncn2c1CCc1cc(C(F)(F)F)ccc1-2 | 23 | 2.3 | 150 | 15.9 | 2.5 | 4 | 1.44 | 8.2 | 1.5 | 1690 | 11 | inhibition [3]: Active; Drug uptake [8]: Active; Drug uptake [9]: Active; IC50 [10]: 6680 nM; Drug uptake [13]: Active; inhibition (HT-1080): Active |
| C[C@H](Nc1nccc(N2C(=O)OC[C@@H]2[C@H](C)F)n1)c1ncn2c1CCc1cc(Cl)ccc1-2 | 50 | 4.3 | 117 | 53.7 | 3.4 | 2.3 | 0.717 | 15.3 | 1.7 | 932 | 4.02 |  |
| CC(C)[C@H]1C(C)OC(=O)N1c1ccnc(N[C@@H](C)c2ncn3c2CCc2cc(C(F)(F)F)ccc2-3)n1 (stereo not given in full) |  |  |  |  |  | 42 |  | 15 |  |  |  |  |
| CC(C)[C@@H]1N(c2ccnc(N[C@@H](C)c3ncn4c3CCc3cc(C(F)(F)F)ccc3-4)n2)C(=O)OC1(C)C |  |  |  |  |  | 50.8 |  | 18.8 |  |  |  |  |
| CC1Cc2cc(C(F)(F)F)ccc2-n2cnc([C@H](C)Nc3nccc(N4C(=O)OC[C@@H]4[C@H](C)F)n3)c21 (stereo not given in full) |  |  |  |  |  | 120 |  | 119 |  |  |  |  |
| C[C@H](Nc1nccc(N2C(=O)OC[C@@H]2c2ccccc2)n1)c1ncn2c1CCc1cc(C(F)(F)F)ccc1-2 |  |  |  |  |  | 15.5 |  | 14.2 |  |  |  |  |
| C[C@H](Nc1nccc(N2C(=O)OC[C@@H]2[C@H](C)F)n1)c1ncn2c1COc1cc(Cl)ccc1-2 | 39 | 2.3 | 109 | 60.3 | 2.4 | 2.2 | 0.917 | 14.4 | 1 | 1210 | 5.01 | IC50 [10]: 7100 nM |
| CC(C)[C@H]1COC(=O)N1c1ccnc(N[C@@H](C)c2ncn3c2CCc2cc(C(F)(F)F)ccc2-3)n1 | 109 | 3 | 109 | 12.5 | 2 | 1 | 0.312 | 9.3 | 0.5 | 730 | 1.65 |  |

Now from value to compound, other results behind:

| clearance [1] [mL/min/kg] | Vd [2] [L/kg] | bioavailability [4] [%] | IC50 [5] [nM] | half-life [6] [h] | IC50 [7] [nM] | AUC at 24 h [11] [µM·h] | IC50 [12] [nM] | half-life [14] [h] | Cmax [15] [nM] | AUC at 24 h [16] [µM·h] | Structure (SMILES) | further results |
| --- | --- | --- | --- | --- | --- | --- | --- | --- | --- | --- | --- | --- |
| 21 | 2.1 |  |  | 2.5 | 2.1 | 1.52 | 17 | 1.4 | 1700 | 12.7 | C[C@H](Nc1ncc(F)c(N2C(=O)OC[C@@H]2[C@H](C)F)n1)c1ncn2c1CCc1cc(C(F)(F)F)ccc1-2 | F ([4]; 24 h): 165% |
|  |  |  |  |  | 128 |  | 93.5 |  |  |  | CC1Cc2c([C@H](C)Nc3nccc(N4C(=O)OC[C@@H]4[C@H](C)F)n3)ncn2-c2ccc(C(F)(F)F)cc21 (stereo not given in full) |  |
|  |  |  |  |  | 23.8 |  | 24.1 |  |  |  | C[C@H](Nc1nccc(N2C(=O)OC[C@@H]2[C@H](C)F)n1)c1ncn2c1CSc1cc(C(F)(F)F)ccc1-2 |  |
|  |  |  |  |  | 24.1 |  | 81.9 |  |  |  | C[C@H](Nc1nccc(N2C(=O)OC[C@@H]2[C@H](C)F)n1)c1ncn2c1CCc1c(Cl)cccc1-2 |  |
